# Active and inactive are the calls of the source. The calls are words filed in the database; no cut-off is given here.
# Tests used:
# B16 [1] = experiment: Antitumor activity against mouse B16 cells allografted in BDF1 mouse assessed as increase of median life span at 400 mg/kg, ip on day 1 to 9 measured up to 80 days relative to control; type: functional; settings: route intraperitoneal
# Summary of the method: (§1)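 BDF1 mice implanted ip with a homogenate from 0.05 g of B16 tumor. Test agent given ip on days 1-9. Deaths recorded for 80 days. Result is % increase in median life span over untreated controls. "Cures" are survivors/total at 80 days.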
# P388 [2] = experiment: Antitumor activity against mouse P388 cells allografted in mouse assessed as increase of median life span at 400 mg/kg, ip on day 1 to 9 measured up to 60 days relative to control; type: functional; settings: route intraperitoneal
# Summary of the method: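 BDF1 or CDF1 mice inoculated ip with ascitic P388 leukemia cells. Dosing ip on days 1-9. Deaths followed for 60 days; % increase in median life span over controls.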
# P388 [3] = experiment: Antitumor activity against mouse P388 cells allografted in mouse assessed as disease cure at 400 mg/kg, ip on day 1 to 9 measured up to 60 days; type: functional, organism-based; set-up: dose 400 mg/kg
# Summary of the method: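 P388 ascitic leukemia cells given ip to BDF1 or CDF1 mice; ip dosing on days 1-9. Deaths followed for 60 days, cures expressed as survivors/total at 60 days.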
# B16 [4] = experiment: Antitumor activity against mouse B16 cells allografted in BDF1 mouse assessed as disease cure at 400 mg/kg, ip on day 1 to 9 measured up to 80 days; type: functional, organism-based; set-up: dose 400 mg/kg
# Summary of the method: (§2)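 BDF1 mice implanted ip with homogenate from 0.05 g of B16 tumor, then dosed ip on days 1-9. Deaths recorded for 80 days; "cures" scored as survivors/total at 80 days.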
# P388 [5] = experiment: Antitumor activity against mouse P388 cells allografted in mouse assessed as disease cure at 250 mg/kg, ip on day 1, 5 and 9 measured up to 60 days; type: functional, organism-based; set-up: dose 250 mg/kg
# Summary of the method: (§3)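 BDF1 or CDF1 mice inoculated ip with ascitic P388 leukemia cells, dosed ip on days 1, 5 and 9. Deaths recorded for 60 days; "cures" taken as number of survivors/total at 60 days.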
# P388 [6] = experiment: Antitumor activity against mouse P388 cells allografted in mouse assessed as increase of median life span at 250 mg/kg, ip on day 1, 5 and 9 measured up to 60 days relative to control; type: functional; settings: route intraperitoneal
# Summary of the method: (§4)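 BDF1 or CDF1 mice inoculated ip with ascitic P388 leukemia cells. Dosing ip on days 1, 5 and 9. Deaths recorded for 60 days; % increase in median life span over controls. "Cures" are survivors/total at 60 days.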
# B16 [7] = experiment: Antitumor activity against mouse B16 cells allografted in BDF1 mouse assessed as increase of median life span at 25 mg/kg, ip on day 1 to 9 measured up to 80 days relative to control; type: functional; settings: route intraperitoneal; summary of the method: as §1
# P388 [8] = experiment: Antitumor activity against mouse P388 cells allografted in mouse assessed as disease cure at 50 mg/kg, ip on day 1, 5 and 9 measured up to 60 days; type: functional, organism-based; set-up: dose 50 mg/kg; summary of the method: as §3
# P388 [9] = experiment: Antitumor activity against mouse P388 cells allografted in mouse assessed as increase of median life span at 50 mg/kg, ip on day 1, 5 and 9 measured up to 60 days relative to control; type: functional; settings: route intraperitoneal; summary of the method: as §4
# P388 [10] = experiment: Antitumor activity against mouse P388 cells allografted in mouse assessed as increase of median life span at 3.1 mg/kg, ip on day 1, 5 and 9 measured up to 60 days relative to control; type: functional; settings: route intraperitoneal
# Summary of the method: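 BDF or CDF1 mice injected ip with ascitic leukemia cells, then dosed ip on days 1, 5 and 9. Deaths recorded for 60 days. Read-outs: percent increase in median life span over controls, and "cures" as survivors/total at 60 days.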
# B16 [11] = experiment: Antitumor activity against mouse B16 cells allografted in BDF1 mouse assessed as increase of median life span at 6.2 mg/kg, ip on day 1 to 9 measured up to 80 days relative to control; type: functional; settings: route intraperitoneal; summary of the method: as §1
# P388 [12] = experiment: Antitumor activity against mouse P388 cells allografted in mouse assessed as disease cure at 25 mg/kg, ip on day 1, 5 and 9 measured up to 60 days; type: functional, organism-based; set-up: dose 25 mg/kg; summary of the method: as §3
# P388 [13] = experiment: Antitumor activity against mouse P388 cells allografted in mouse assessed as increase of median life span at 25 mg/kg, ip on day 1, 5 and 9 measured up to 60 days relative to control; type: functional; settings: route intraperitoneal; summary of the method: as §4
# B16 [14] = experiment: Antitumor activity against mouse B16 cells allografted in BDF1 mouse assessed as disease cure at 6.2 mg/kg, ip on day 1 to 9 measured up to 80 days; type: functional, organism-based; set-up: dose 6.2 mg/kg; summary of the method: as §2
# P388 [15] = experiment: Antitumor activity against mouse P388 cells allografted in mouse assessed as disease cure at 300 mg/kg, ip on day 1, 5 and 9 measured up to 60 days; type: functional, organism-based; set-up: dose 300 mg/kg; summary of the method: as §3
# P388 [16] = experiment: Antitumor activity against mouse P388 cells allografted in mouse assessed as increase of median life span at 300 mg/kg, ip on day 1, 5 and 9 measured up to 60 days relative to control; type: functional; settings: route intraperitoneal; summary of the method: as §4
# B16 [17] = experiment: Antitumor activity against mouse B16 cells allografted in BDF1 mouse assessed as increase of median life span at 50 mg/kg, ip on day 1 to 9 measured up to 80 days relative to control; type: functional; settings: route intraperitoneal; summary of the method: as §1
# B16 [18] = experiment: Antitumor activity against mouse B16 cells allografted in BDF1 mouse assessed as increase of median life span at 3.1 mg/kg, ip on day 1 to 9 measured up to 80 days relative to control; type: functional; settings: route intraperitoneal; summary of the method: as §1
# P388 [19] = experiment: Antitumor activity against mouse P388 cells allografted in mouse assessed as increase of median life span at 12.5 mg/kg, ip on day 1, 5 and 9 measured up to 60 days relative to control; type: functional; settings: route intraperitoneal; summary of the method: as §4
# B16 [20] = experiment: Antitumor activity against mouse B16 cells allografted in BDF1 mouse assessed as disease cure at 25 mg/kg, ip on day 1 to 9 measured up to 80 days; type: functional, organism-based; set-up: dose 25 mg/kg; summary of the method: as §2
# P388 [21] = experiment: Antitumor activity against mouse P388 cells allografted in mouse assessed as disease cure at 6.2 mg/kg, ip on day 1, 5 and 9 measured up to 60 days; type: functional, organism-based; set-up: dose 6.2 mg/kg; summary of the method: as §3
# P388 [22] = experiment: Antitumor activity against mouse P388 cells allografted in mouse assessed as increase of median life span at 6.2 mg/kg, ip on day 1, 5 and 9 measured up to 60 days relative to control; type: functional; settings: route intraperitoneal; summary of the method: as §4
# B16 [23] = experiment: Antitumor activity against mouse B16 cells allografted in BDF1 mouse assessed as disease cure at 3.1 mg/kg, ip on day 1 to 9 measured up to 80 days; type: functional, organism-based; set-up: dose 3.1 mg/kg; summary of the method: as §2
structure (smiles),measurement,setting,value
O=C1c2ccccc2C(=O)c2c(NCCN3CCOCC3)ccc(NCCN3CCOCC3)c21,ILS at 400 mg/kg,B16 [1],33%
same,ILS at 400 mg/kg,P388 [2],119%
same,Activity,P388 [3],inactive
same,Activity,B16 [4],inactive
CN(C)CCNc1ccc(NCCN(C)C)c2c1C(=O)c1ccc(C(=O)O)cc1C2=O,Activity,P388 [5],inactive
same,ILS at 250 mg/kg,P388 [6],0%
CN(C)CCNc1ccc(NCCN(C)C)c2c1C(=O)c1ccc(O)c(O)c1C2=O,ILS at 25 mg/kg,B16 [7],60%
same,Activity,P388 [8],inactive
same,ILS at 50 mg/kg,P388 [9],57%
CN(C)CCCCNc1ccc(NCCCCN(C)C)c2c1C(=O)c1ccccc1C2=O,Activity,P388 [5],inactive
same,ILS at 250 mg/kg,P388 [6],0%
NCCNc1ccc(NCCN)c2c1C(=O)c1c(O)ccc(O)c1C2=O,ILS at 3.1 mg/kg,P388 [10],173%
NCCCNc1ccc(NCCCN)c2c1C(=O)c1c(O)ccc(O)c1C2=O,ILS at 6.2 mg/kg,B16 [11],87%
same,Activity,P388 [12],inactive
same,ILS at 25 mg/kg,P388 [13],83%
same,Activity,B16 [14],inactive
O=C1c2ccccc2C(=O)c2c(NCCN(CCO)CCO)ccc(NCCN(CCO)CCO)c21,Activity,P388 [15],inactive
same,ILS at 300 mg/kg,P388 [16],73%
same,ILS at 50 mg/kg,B16 [17],88%
CC(O)CNCCNc1ccc(NCCNCC(C)O)c2c1C(=O)c1c(O)ccc(O)c1C2=O (stereo not drawn),ILS at 3.1 mg/kg,B16 [18],240%
same,ILS at 12.5 mg/kg,P388 [19],255%
O=C1c2c(O)ccc(O)c2C(=O)c2c(NCCCNCCO)ccc(NCCCNCCO)c21,Activity,B16 [20],inactive
same,ILS at 25 mg/kg,B16 [7],100%
same,ILS at 50 mg/kg,P388 [9],191%
CNCCNc1ccc(NCCNC)c2c1C(=O)c1c(O)ccc(O)c1C2=O,Activity,P388 [21],inactive
same,ILS at 6.2 mg/kg,P388 [22],118%
same,ILS at 3.1 mg/kg,B16 [18],210%
same,Activity,B16 [23],inactive
